Series [1] is described as follows: Selectivity index, ratio of CC50 for human HeLa cells to EC50 for Leishmania donovani LdBOB amastigotes infected in human THP1 cells. In kind it is toxicity, cell-based. To be noted: read-out: Ratio CC50/EC50. In outline:
(§1)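 Selectivity index computed as CC50 (HeLa, Alamar blue) divided by EC50 for the respective parasite stage.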

The nature of series [2]: Cytotoxicity against human HeLa cells after 65 hrs by alamar blue assay. In kind it is cell-based. In outline:
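HeLa cells first screened at 500 µM. Active compounds then tested for CC50: cells seeded at 2 × 10^4/well, exposed to compound 65 h, then Alamar Blue added for a further 5 h.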
A general note: The colour change of resazurin is a common sign of viable cells or microbes.

Series [3] concerns Leishmania donovani. Description: Antileishmanial activity against Leishmania donovani LdBOB axenic amastigotes after 72 hrs by alamar blue assay. The series is classed as functional, organism-based. In outline: (§2)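 Axenic amastigotes (L. donovani LdBOB; L. infantum clone JPCM5, grown at 26 °C in HOMEM) incubated 72 h with compounds. Viability read by Alamar blue; EC50 determined.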

Series [4] in a line: Selectivity index, ratio of CC50 for human HeLa cells to EC50 for Leishmania infantum JPCM5 MCAN/ES/98/LLM-87 axenic amastigotes. The series is classed as toxicity. To be noted: read-out: Ratio CC50/EC50. In outline: as §1
Series [5] is described as follows: Selectivity index, ratio of CC50 for human HeLa cells to EC50 for Leishmania donovani LdBOB axenic amastigotes. To be noted: read-out: Ratio CC50/EC50. The series is classed as toxicity. In outline:
as §1

The subject of series [6] is Leishmania donovani. Description: Antileishmanial activity against Leishmania donovani LdBOB amastigotes infected in human THP1 cells after 72 hrs by Giemsa staining based microscopic method. As to conditions: THP-1, 72 h. In kind it is functional, organism-based. In outline:
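THP-1 cells, kept in MEM plus 10% FBS, plated at 20,000/well with 10 nM PMA, 37 °C, 5% CO2, 75 h. Washed in PBS with 1 mM CaCl2, 0.5 mM MgCl2, 0.1% BSA. Infected with axenic LdBOB amastigotes at MOI 5 for 18 h, washed, serial compound dilutions for 72 h. Methanol fixation, Giemsa stain, ~200 macrophages/well counted. % infection vs untreated control (100%) gives EC50.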

Series [7] deals with Leishmania infantum. The series is described as follows: Selectivity ratio of EC50 for antileishmanial activity against Leishmania infantum JPCM5 MCAN/ES/98/LLM-87 promastigotes to EC50 for antileishmanial activity against Leishmania infantum JPCM5 MCAN/ES/98/LLM-87 amastigotes. The series is classed as functional.
Series [8] is described as follows: Selectivity index, ratio of CC50 for human HeLa cells to EC50 for Leishmania infantum JPCM5 MCAN/ES/98/LLM-87 promastigotes. The series is classed as toxicity. As to conditions: read-out: Ratio CC50/EC50. In outline: as §1
Series [9] has as its system Leishmania donovani. The series is described as follows: Antileishmanial activity against Leishmania donovani promastigotes after 72 hrs by alamar blue assay. In kind it is functional, organism-based. In outline: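 L. donovani promastigotes grown at 26 °C in M199 plus 10% heat-inactivated FCS. Exposed to serial compound dilutions for 72 h, then Alamar blue read-out to give EC50.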

Series [10] relates to Leishmania infantum. The series is described as follows: Potency index, ratio of miltefosine EC50 to compound EC50 for antileishmanial activity against Leishmania infantum JPCM5 MCAN/ES/98/LLM-87 promastigotes. The series is classed as functional.
Series [11] concerns Leishmania infantum. Description: Antileishmanial activity against Leishmania infantum JPCM5 MCAN/ES/98/LLM-87 axenic amastigotes after 72 hrs by alamar blue assay. The series is classed as functional, organism-based. To be noted: MCAN/ES/98/LLM-87, 72 h. In outline:
as §2

The nature of series [12]: Selectivity index, ratio of CC50 for human HeLa cells to EC50 for Leishmania donovani promastigotes. The series is classed as toxicity. As to conditions: read-out: Ratio CC50/EC50. In outline: as §1
The subject of series [13] is Leishmania infantum. Description: Antileishmanial activity against Leishmania infantum JPCM5 MCAN/ES/98/LLM-87 promastigotes after 72 hrs by alamar blue assay. In kind it is functional, organism-based. As to conditions: MCAN/ES/98/LLM-87, 72 h. In outline: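 L. infantum JPCM5 promastigotes grown at 26 °C in HOMEM. Exposed to serial compound dilutions for 72 h, then Alamar blue read-out to give EC50.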

The test system of series [14] is Leishmania infantum. The series is described as follows: Potency index, ratio of pentamidine EC50 to compound EC50 for antileishmanial activity against Leishmania infantum JPCM5 MCAN/ES/98/LLM-87 promastigotes. The series is classed as functional.

This is an account of results in ChEMBL document CHEMBL4196090, “Design, synthesis and biological evaluation of piperazinyl-β-carbolinederivatives as anti-leishmanial agents” (Eur J Med Chem, 2018).

The structures appear in SMILES notation.

The CC50 is the concentration that lowers cell viability or growth by half. Broadly, the EC50 is the concentration giving half of the maximal effect. High values mean a less potent agent, low ones a more potent agent. On to `COc1cccc(N2CCN(C(=O)c3cc4c([nH]c5ccccc54)c(-c4ccccc4)n3)CC2)c1`, for which the selectivity ratio is 29.7 in [1]; 73.3 in series [4]; 108 in series [5]; 71 in series [8]; 42.3 in series [12]. In [2], this molecule had a CC50 at 65 h of 205 µM. The concentration for a half-maximal effect (EC50) worked out at 1.9 µM in the series on Leishmania donovani [3]; 6.9 µM with Leishmania donovani [6]; 4.85 µM with Leishmania donovani [9]; 2.8 µM in the series on Leishmania infantum [11]; 2.89 µM in the series on Leishmania infantum [13]. In addition, the “Ratio EC50” value with Leishmania infantum [7] is recorded as 2 - 5; in the series with Leishmania infantum [10], 4; with Leishmania infantum [14] it was 4.
